In ChEMBL document CHEMBL3351561, “Discovery of 9-(1-anilinoethyl)-2-morpholino-4-oxo-pyrido[1,2-a]pyrimidine-7-carboxamides as PI3Kβ/δ inhibitors for the treatment of PTEN-deficient tumours” (Bioorg Med Chem Lett, 2014):
≈ marks a conversion by molar mass, not a printed value.

Experiments:
[1] = target: Phosphatidylinositol 4,5-bisphosphate 3-kinase catalytic subunit gamma isoform (Homo sapiens, UniProt P48736); assay: Inhibition of human recombinant PI3Kgamma assessed as depletion of ATP substrate by Ultra Glo luciferase assay
Phosphatidylinositol 4,5-bisphosphate 3-kinase catalytic subunit gamma isoform, sequence (P48736 whole entry, canonical isoform): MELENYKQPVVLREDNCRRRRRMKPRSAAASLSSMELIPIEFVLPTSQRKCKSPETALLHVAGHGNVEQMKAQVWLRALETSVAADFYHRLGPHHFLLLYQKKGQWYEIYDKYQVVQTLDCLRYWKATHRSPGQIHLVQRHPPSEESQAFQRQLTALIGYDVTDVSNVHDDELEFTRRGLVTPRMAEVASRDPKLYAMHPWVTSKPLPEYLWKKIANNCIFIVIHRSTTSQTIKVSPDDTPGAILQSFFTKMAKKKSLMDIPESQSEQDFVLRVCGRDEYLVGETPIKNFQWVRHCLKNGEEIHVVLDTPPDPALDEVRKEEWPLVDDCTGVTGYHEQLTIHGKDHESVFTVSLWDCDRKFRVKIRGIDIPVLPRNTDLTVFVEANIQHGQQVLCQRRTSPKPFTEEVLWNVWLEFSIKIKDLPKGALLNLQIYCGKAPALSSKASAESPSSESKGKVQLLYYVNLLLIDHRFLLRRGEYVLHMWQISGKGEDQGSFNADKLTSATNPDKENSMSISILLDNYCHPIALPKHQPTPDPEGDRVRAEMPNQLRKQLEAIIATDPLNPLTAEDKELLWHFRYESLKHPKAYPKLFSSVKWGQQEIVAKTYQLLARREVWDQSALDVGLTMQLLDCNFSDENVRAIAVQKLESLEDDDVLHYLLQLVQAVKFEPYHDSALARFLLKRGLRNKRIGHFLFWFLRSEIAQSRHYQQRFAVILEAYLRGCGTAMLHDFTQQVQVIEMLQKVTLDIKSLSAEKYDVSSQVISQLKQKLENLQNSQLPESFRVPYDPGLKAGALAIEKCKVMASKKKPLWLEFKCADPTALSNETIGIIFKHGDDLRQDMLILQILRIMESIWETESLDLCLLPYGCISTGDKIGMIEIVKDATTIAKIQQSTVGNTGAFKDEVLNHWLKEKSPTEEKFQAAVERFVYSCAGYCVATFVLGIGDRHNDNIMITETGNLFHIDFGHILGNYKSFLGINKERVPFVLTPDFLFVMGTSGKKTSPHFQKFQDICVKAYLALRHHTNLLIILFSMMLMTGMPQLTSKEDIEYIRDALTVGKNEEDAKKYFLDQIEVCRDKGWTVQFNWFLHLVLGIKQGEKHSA
Method in brief: (§1)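 Enzyme IC50s are reported as the geometric mean of 3 or more values.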

Homo sapiens [2] = species on record: Homo sapiens; assay: Ratio of IC50 for human recombinant PI3Kgamma to IC50 human recombinant PI3Kbeta
Method in brief: (§2)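 Ratio is taken from enzyme IC50 values, each the geometric mean of 3 or more determinations. In the PI3Kβ enzyme assay, functional enzyme concentration was measured experimentally. The tight-binding limit, half that concentration, is 10 nM, so β IC50 values near that floor set a cap on the ratio.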

Homo sapiens [3] = species on record: Homo sapiens; assay: Ratio of IC50 for PI3Kalpha human BT474 cells to IC50 PI3Kbeta in human […] cells
[4] = target: T1, Phosphatidylinositol 4,5-bisphosphate 3-kinase catalytic subunit alpha isoform (Homo sapiens, UniProt P42336); assay: Inhibition of PI3Kalpha in human BT474 cells assessed as inhibition of […] Akt phosphorylation after 2 hrs by fluorescence assay; assay type: cell-based, BT-474
T1 sequence (P42336 whole entry, canonical isoform): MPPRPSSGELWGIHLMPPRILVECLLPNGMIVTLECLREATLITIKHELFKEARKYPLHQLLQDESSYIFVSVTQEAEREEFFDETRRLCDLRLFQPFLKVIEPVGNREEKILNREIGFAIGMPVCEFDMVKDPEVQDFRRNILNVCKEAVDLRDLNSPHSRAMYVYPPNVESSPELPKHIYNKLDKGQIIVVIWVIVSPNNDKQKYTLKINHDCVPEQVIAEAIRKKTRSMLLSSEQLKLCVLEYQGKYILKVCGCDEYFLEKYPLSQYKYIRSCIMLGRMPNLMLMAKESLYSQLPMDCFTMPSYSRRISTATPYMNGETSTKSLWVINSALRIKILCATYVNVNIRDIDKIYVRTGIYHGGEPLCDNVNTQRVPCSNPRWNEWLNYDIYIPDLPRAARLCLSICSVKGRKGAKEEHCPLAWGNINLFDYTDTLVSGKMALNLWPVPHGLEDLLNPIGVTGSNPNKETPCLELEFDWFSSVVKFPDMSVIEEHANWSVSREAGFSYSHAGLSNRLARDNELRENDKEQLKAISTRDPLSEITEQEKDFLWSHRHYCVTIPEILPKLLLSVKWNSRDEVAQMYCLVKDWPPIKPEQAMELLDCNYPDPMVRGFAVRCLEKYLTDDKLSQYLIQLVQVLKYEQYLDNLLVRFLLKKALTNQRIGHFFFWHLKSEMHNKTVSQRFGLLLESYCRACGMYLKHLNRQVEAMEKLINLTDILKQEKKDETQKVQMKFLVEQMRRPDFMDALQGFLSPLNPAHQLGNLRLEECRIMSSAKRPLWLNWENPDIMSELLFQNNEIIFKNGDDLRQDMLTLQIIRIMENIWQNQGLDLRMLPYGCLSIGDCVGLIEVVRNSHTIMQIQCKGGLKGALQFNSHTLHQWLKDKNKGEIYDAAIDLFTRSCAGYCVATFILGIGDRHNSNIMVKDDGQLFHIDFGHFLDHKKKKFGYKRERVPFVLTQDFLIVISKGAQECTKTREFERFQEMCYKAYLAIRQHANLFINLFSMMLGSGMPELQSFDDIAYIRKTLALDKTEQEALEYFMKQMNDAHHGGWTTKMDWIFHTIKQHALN
Method in brief: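 BT474 cells were seeded in DMEM with 10% FCS and 1% glutamine and left to adhere overnight, then treated with compound in DMSO for 2 h at 37 °C and 5% CO2. Cells were lysed with a phosphatase/protease-inhibitor buffer. Lysate was captured on anti-total-Akt plates, probed with anti-phospho-Akt Thr308 and an HRP secondary, and read by fluorescence (ex 325/em 420 nm). Values are the geometric mean of ≥2 determinations.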

[5] = target: T2, Phosphatidylinositol 4,5-bisphosphate 3-kinase catalytic subunit beta isoform (Homo sapiens, UniProt P42338); assay: Inhibition of PI3Kbeta in human MAD-MB-468 cells assessed as inhibition of Ser473 Akt phosphorylation by cellular potency assay
T2 sequence (P42338 whole entry, canonical isoform): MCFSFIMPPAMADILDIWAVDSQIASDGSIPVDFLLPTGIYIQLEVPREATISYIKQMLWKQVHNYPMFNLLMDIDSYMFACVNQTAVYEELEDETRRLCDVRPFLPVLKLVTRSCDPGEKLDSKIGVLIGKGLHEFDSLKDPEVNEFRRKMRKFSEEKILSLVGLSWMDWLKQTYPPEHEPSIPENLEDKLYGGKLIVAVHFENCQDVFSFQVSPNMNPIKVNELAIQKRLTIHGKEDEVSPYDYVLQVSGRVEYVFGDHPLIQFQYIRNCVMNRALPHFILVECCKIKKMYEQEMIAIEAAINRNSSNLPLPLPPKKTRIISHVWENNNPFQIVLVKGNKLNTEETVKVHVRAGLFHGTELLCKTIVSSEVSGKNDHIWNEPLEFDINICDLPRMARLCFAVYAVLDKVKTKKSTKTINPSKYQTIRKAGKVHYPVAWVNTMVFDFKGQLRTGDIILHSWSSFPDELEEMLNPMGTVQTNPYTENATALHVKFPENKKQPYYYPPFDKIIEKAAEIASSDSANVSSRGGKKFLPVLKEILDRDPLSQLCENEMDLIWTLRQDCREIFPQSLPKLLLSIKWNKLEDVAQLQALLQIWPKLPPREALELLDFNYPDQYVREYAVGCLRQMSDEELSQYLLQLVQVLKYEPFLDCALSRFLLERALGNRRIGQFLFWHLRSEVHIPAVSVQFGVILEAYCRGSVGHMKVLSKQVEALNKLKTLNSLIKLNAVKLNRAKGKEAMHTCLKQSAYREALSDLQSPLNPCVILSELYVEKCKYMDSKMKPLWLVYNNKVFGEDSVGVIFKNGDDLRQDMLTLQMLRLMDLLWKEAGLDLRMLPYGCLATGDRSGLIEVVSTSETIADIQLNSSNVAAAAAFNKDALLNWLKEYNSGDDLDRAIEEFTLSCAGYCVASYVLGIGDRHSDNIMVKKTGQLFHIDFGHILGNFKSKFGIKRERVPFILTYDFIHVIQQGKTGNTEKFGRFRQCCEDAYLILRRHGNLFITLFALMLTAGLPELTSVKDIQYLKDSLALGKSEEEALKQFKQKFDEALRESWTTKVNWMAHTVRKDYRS

Homo sapiens [6] = species on record: Homo sapiens; assay: Ratio of IC50 for human recombinant PI3Kalpha to IC50 human recombinant PI3Kbeta; method in brief: as §2
[7] = Buffer/octanol partition coefficient, log D of the compound at pH 7.4 by shake flask method; assay type: physicochemical
Method in brief: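 LogD at pH 7.4 was measured by shake-flask with a buffer/octanol volume ratio of 100:1.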

[8] = target: T2, Phosphatidylinositol 4,5-bisphosphate 3-kinase catalytic subunit beta isoform; assay: Inhibition of human recombinant PI3Kbeta assessed as depletion of ATP substrate by Ultra Glo luciferase assay; method in brief: as §1
[9] = target: T3, Phosphatidylinositol 4,5-bisphosphate 3-kinase catalytic subunit delta isoform (Homo sapiens, UniProt O00329); assay: Inhibition of human recombinant PI3Kdelta assessed as depletion of ATP substrate by Ultra Glo luciferase assay; method in brief: as §1
T3 sequence (O00329 whole entry): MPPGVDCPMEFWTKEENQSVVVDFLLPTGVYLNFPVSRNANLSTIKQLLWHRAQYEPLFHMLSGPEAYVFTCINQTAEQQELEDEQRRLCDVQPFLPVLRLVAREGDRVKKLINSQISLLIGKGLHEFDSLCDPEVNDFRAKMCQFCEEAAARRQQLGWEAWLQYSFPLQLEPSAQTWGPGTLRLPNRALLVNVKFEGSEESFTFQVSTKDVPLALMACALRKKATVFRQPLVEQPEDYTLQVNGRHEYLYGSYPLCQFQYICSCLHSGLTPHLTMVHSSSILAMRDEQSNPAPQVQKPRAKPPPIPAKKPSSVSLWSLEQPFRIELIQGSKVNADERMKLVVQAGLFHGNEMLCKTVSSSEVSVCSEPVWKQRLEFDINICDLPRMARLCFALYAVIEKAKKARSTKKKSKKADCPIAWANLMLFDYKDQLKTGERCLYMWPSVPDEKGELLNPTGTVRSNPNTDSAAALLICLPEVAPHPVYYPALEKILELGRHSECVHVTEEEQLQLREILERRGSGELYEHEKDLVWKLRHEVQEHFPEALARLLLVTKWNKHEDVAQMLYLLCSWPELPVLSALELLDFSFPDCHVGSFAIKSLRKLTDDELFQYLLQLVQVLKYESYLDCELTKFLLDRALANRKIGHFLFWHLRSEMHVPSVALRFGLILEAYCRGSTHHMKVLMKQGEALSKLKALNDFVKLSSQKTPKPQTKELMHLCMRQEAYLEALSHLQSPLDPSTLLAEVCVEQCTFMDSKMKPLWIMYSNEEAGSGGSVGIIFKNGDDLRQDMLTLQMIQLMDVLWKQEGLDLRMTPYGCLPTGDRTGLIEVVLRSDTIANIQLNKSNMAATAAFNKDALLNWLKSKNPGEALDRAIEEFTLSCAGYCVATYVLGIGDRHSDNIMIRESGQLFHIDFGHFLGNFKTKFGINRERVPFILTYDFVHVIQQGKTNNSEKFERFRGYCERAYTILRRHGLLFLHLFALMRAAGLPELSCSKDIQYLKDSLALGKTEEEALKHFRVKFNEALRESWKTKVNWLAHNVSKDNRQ

[10] = target: T1, Phosphatidylinositol 4,5-bisphosphate 3-kinase catalytic subunit alpha isoform; assay: Inhibition of human recombinant PI3Kalpha assessed as depletion of ATP substrate by Ultra Glo luciferase assay; method in brief: as §1
[11] = Apparent permeability from apical (pH 6.5) to […] of human Caco2 cells; assay type: ADME, cell-based; conditions: Caco-2, pH 6.5
[12] = Fraction unbound in human plasma; assay type: ADME, cell-free
Method in brief: (§3)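 Protein binding was measured in nude mouse plasma and in human plasma and is expressed as fraction unbound (%).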

[13] = Ratio of total plasma concentration in PTEN-null human PC3 cells xenografted in SCID mouse at 50 mg/kg, po single dose at 0.5 hrs to IC50 for PI3Kbeta in human […] cells; design: species or system PC-3
Method in brief: (§4)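 SCID mice bearing PTEN-null PC3 prostate tumour xenografts got a single oral dose given as a suspension. Total plasma concentration was measured at the sampled time points (0.5, 4 or 8 h). The value is the […] cover over the PI3Kβ cellular IC50, which comes from inhibition of Ser473 Akt phosphorylation in PTEN-null MDA-MB-468 breast adenocarcinoma cells.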

Mus musculus [14] = assay: Inhibition of Akt phosphorylation in SCID mouse xenografted with PTEN-null human PC3 cells at 50 mg/kg, po measured after 4 hrs; assay type: functional; conditions: PC-3, 4 h
Method in brief: (§5)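 SCID mice carrying PTEN-null PC3 prostate xenografts received a single oral dose as a suspension (50, 100 or 200 mg/kg).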

[15] = Clearance in mouse plasma at 5 umol/kg, iv and 30 umol/kg, po; assay type: ADME, organism-based
Method in brief: (§6)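 […] mice were dosed at 5 µmol/kg i.v. and 30 µmol/kg p.o. Clearance is given in mL/min/kg and oral bioavailability in %.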

[16] = Bioavailability in mouse plasma at 5 umol/kg, iv and 30 umol/kg, po; assay type: ADME, organism-based; method in brief: as §6
[17] = Fraction unbound in mouse plasma; assay type: ADME, cell-free; method in brief: as §3
[18] = Total plasma concentration in SCID mouse xenografted with PTEN-null human PC3 cells at 50 mg/kg, po measured after 4 hrs; assay type: ADME, organism-based, PC-3; design: dose 50 mg/kg, route oral
Method in brief: (§7)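 Total plasma concentration was measured in SCID mice carrying PC3 xenografts after a single oral dose given as a suspension (50, 100 or 200 mg/kg). Samples were taken at 0.5 to 8 h.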

[19] = Ratio of total plasma concentration in PTEN-null human PC3 cells xenografted in SCID mouse at 50 mg/kg, po single dose at 4 hrs to IC50 for PI3Kbeta in human […] cells; design: species or system PC-3; method in brief: as §4
Mus musculus [20] = assay: Inhibition of Akt phosphorylation in SCID mouse xenografted with PTEN-null human PC3 cells at 50 mg/kg, po measured after 30 mins; assay type: functional; conditions: PC-3, 0.5 h; method in brief: as §5
[21] = Total plasma concentration in SCID mouse xenografted with PTEN-null human PC3 cells at 50 mg/kg, po measured after 30 mins; assay type: ADME, organism-based, PC-3; design: dose 50 mg/kg, route oral; method in brief: as §7
[22] = Half life in mouse plasma at 5 umol/kg, iv and 30 umol/kg, po; assay type: ADME, organism-based
[23] = Total plasma concentration in SCID mouse xenografted with PTEN-null human PC3 cells at 100 mg/kg, po measured after 30 mins; assay type: ADME, organism-based, PC-3; design: dose 100 mg/kg, route oral; method in brief: as §7
Mus musculus [24] = assay: Inhibition of Akt phosphorylation in SCID mouse xenografted with PTEN-null human PC3 cells at 100 mg/kg, po measured after 4 hrs; assay type: functional; conditions: PC-3, 4 h; method in brief: as §5
[25] = Total plasma concentration in SCID mouse xenografted with PTEN-null human PC3 cells at 100 mg/kg, po measured after 4 hrs; assay type: ADME, organism-based, PC-3; design: dose 100 mg/kg, route oral; method in brief: as §7
[26] = Ratio of total plasma concentration in PTEN-null human PC3 cells xenografted in SCID mouse at 100 mg/kg, po single dose at 4 hrs to IC50 for PI3Kbeta in human MAD-MB-468 cells; design: species or system PC-3
[27] = Solubility of the compound in phosphate buffer at pH 7.4; assay type: physicochemical
Method in brief: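 Solubility was measured from solid material in phosphate buffer at pH 7.4.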

Mus musculus [28] = assay: Inhibition of Akt phosphorylation in SCID mouse xenografted with PTEN-null human PC3 cells at 100 mg/kg, po measured after 30 mins; assay type: functional; conditions: PC-3, 0.5 h; method in brief: as §5
[29] = Intrinsic clearance in human hepatocytes measured per 10^6 cells; assay type: ADME, cell-based, Hepatocyte; conditions: read-out: CLH
Method in brief: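 Intrinsic clearance was measured in human hepatocytes and is expressed in µL/min/10^6 cells.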

[30] = Ratio of total plasma concentration in PTEN-null human PC3 cells xenografted in SCID mouse at 100 mg/kg, po single dose at 0.5 hrs to IC50 for PI3Kbeta in human […] cells; design: species or system PC-3; method in brief: as §4

Structure (SMILES)	IC50 [1] [nM]	Ratio IC50 (Homo sapiens [3])	IC50 [4] [nM]	IC50 [5] [nM]	logD [7]	IC50 [8] [nM]	IC50 [9] [nM]	IC50 [10] [nM]	Papp A→B [11] [×10⁻⁶ cm/s]	fraction unbound [12]	clearance [15] [mL/min/kg]	bioavailability [16] [%]	fraction unbound [17]	other results
CC(Nc1ccccc1)c1cc(C(=O)N(C)C)cn2c(=O)cc(N3CCOCC3)nc12 (single isomer, unassigned; (+))	6000	60	9600	156	2.4	11	110	560	–	–	–	–	–	Ratio IC50 (Homo sapiens [2]): 550; Ratio IC50 (Homo sapiens [6]): 50
CC(Nc1ccccc1)c1cc(C(=O)NCCN(C)C)cn2c(=O)cc(N3CCOCC3)nc12 (single isomer, unassigned; (-))	6900	–	2200	8	1.7	8	85	370	0.2	–	–	–	–	–
CC(Nc1cccc(Cl)c1F)c1cc(C(=O)NCCN(C)C)cn2c(=O)cc(N3CCOCC3)nc12 (single isomer, unassigned; (-))	670	240	970	4	2.7	7	51	92	0.9	0.033	10	39	0.016	Ratio [13]: 83; inhibition in vivo at 50 mg/kg (Mus musculus [14]): 40%; concentration at 4 h [18]: 12 µM; Ratio [19]: 48; inhibition in vivo at 50 mg/kg (Mus musculus [20]): 26%; concentration at 0.5 h [21]: 21 µM
CC(Nc1ccc(F)cc1)c1cc(C(=O)N(C)C)cn2c(=O)cc(N3CCOCC3)nc12 (single isomer, unassigned; (-))	13500	190	11600	62	2.3	37	230	1300	34	0.21	45	70	0.12	half-life [22]: 1.1 h; concentration at 0.5 h [23]: 71 µM; inhibition in vivo at 100 mg/kg (Mus musculus [24]): 60%; concentration at 4 h [25]: 8.1 µM; Ratio [26]: 16; solubility [27]: 130 µM (≈ 57.1 µg/mL); inhibition in vivo at 100 mg/kg (Mus musculus [28]): 85%; hepatocyte CLint [29]: 3 µL/min/1e6 cells; Ratio [30]: 140
